The test system of series [1] is Staphylococcus aureus. As to the kind of experiment: Antibacterial activity against methicillin-resistant Staphylococcus aureus COL infected New Zealand White rabbit aortic valve endocarditis model assessed as decrease in bacterial colony forming unit in kidney at 18 mg/kg, iv dosed every 24 hrs for 4 days (reference value: 4.4 +/- 1.0 log10CFU per gram tissue). Format: functional.

The test system of series [2] is Staphylococcus aureus. Nature of the series: Antibacterial activity against methicillin-resistant Staphylococcus aureus COL infected New Zealand White rabbit aortic valve endocarditis model assessed as decrease in bacterial colony forming unit in spleen at 18 mg/kg, iv dosed every 24 hrs for 4 days (reference value: 5.1 +/- 0.9 log10CFU per gram tissue). Type of series: functional.

For series [3], the system named is Staphylococcus aureus. As to the kind of experiment: Antibacterial activity against methicillin-resistant Staphylococcus aureus COL infected New Zealand White rabbit aortic valve endocarditis model assessed as decrease in bacterial colony forming unit in vegetation at 18 mg/kg, iv dosed every 24 hrs for 4 days (reference value: 8.4 +/- 0.7 log10CFU per gram tissue). Format: functional.

Series [4] deals with Staphylococcus aureus. As to the kind of experiment: Antibacterial activity against methicillin-resistant Staphylococcus aureus COL infected New Zealand White rabbit aortic valve endocarditis model assessed as decrease in bacterial colony forming unit in kidney at 25 mg/kg, im dosed every 8 hrs for 4 days (reference value: 4.4 +/- 1.0 log10CFU per gram tissue). The following applies: route intramuscular. Type of series: functional.

Series [5] relates to Staphylococcus aureus. As to the kind of experiment: Antibacterial activity against methicillin-resistant Staphylococcus aureus COL infected New Zealand White rabbit aortic valve endocarditis model assessed as decrease in bacterial colony forming unit in spleen at 25 mg/kg, im dosed every 8 hrs for 4 days (reference value: 5.1 +/- 0.9 log10CFU per gram tissue). Format: functional. The following applies: route intramuscular.

Series [6] relates to Staphylococcus aureus. Nature of the series: Antibacterial activity against methicillin-resistant Staphylococcus aureus COL infected New Zealand White rabbit aortic valve endocarditis model assessed as decrease in bacterial colony forming unit in vegetation at 25 mg/kg, im dosed every 8 hrs for 4 days (reference value: 8.4 +/- 0.7 log10CFU per gram tissue). Format: functional. The following applies: route intramuscular.

In series [7] the test system is Oryctolagus cuniculus. As to the kind of experiment: Plasma concentration in Staphylococcus aureus COL infected New Zealand White rabbit aortic valve endocarditis model at 25 mg/kg, im dosed every 8 hrs for 4 days. Type of series: ADME, organism-based. Further details: dose 25 mg/kg, route intramuscular. The conditions noted are these: in vivo. An outline of the steps: (§1)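 Rabbits with catheter-induced aortic valve endocarditis received about 1.5 × 10^7 CFU COL iv in 1 ml 0.9% saline 48 h after catheter placement. Dosing started 16–18 h post-infection. Plasma was sampled 1 h post-dose from at least three rabbits per group and assayed by HPLC against plasma standard curves. Each value is the mean of two determinations; detection limit ≤0.5 μg/ml.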

Series [8] relates to Staphylococcus aureus. As to the kind of experiment: Antibacterial activity against methicillin-resistant Staphylococcus aureus COL infected New Zealand White rabbit aortic valve endocarditis model assessed as decrease in bacterial colony forming unit in vegetation at 75 mg/kg, sc dosed every 8 hrs for 4 days (reference value: 8.4 +/- 0.7 log10CFU per gram tissue). Type of series: functional. The conditions noted are these: route subcutaneous.

Series [9] has as its system Staphylococcus aureus. As to the kind of experiment: Antibacterial activity against methicillin-resistant Staphylococcus aureus COL infected New Zealand White rabbit aortic valve endocarditis model assessed as decrease in bacterial colony forming unit in spleen at 75 mg/kg, sc dosed every 8 hrs for 4 days (reference value: 5.1 +/- 0.9 log10CFU per gram tissue). Format: functional. The conditions noted are these: route subcutaneous.

In series [10] the test system is Staphylococcus aureus. As to the kind of experiment: Antibacterial activity against methicillin-resistant Staphylococcus aureus COL infected New Zealand White rabbit aortic valve endocarditis model assessed as decrease in bacterial colony forming unit in kidney at 75 mg/kg, sc dosed every 8 hrs for 4 days (reference value: 4.4 +/- 1.0 log10CFU per gram tissue). Type of series: functional. The following applies: route subcutaneous.

Series [11] relates to Oryctolagus cuniculus. As to the kind of experiment: Plasma concentration in Staphylococcus aureus COL infected New Zealand White rabbit aortic valve endocarditis model at 75 mg/kg, sc dosed every 8 hrs for 4 days. The arrangement: dose 75 mg/kg, route subcutaneous. Type of series: ADME, organism-based. The following applies: in vivo. In short, it runs like this: as §1
For series [12], the system named is Staphylococcus aureus. Nature of the series: Antibacterial activity against methicillin-resistant Staphylococcus aureus COL. Type of series: functional.
The test system of series [13] is Staphylococcus aureus. Nature of the series: Antibacterial activity against methicillin-resistant Staphylococcus aureus COL infected New Zealand White rabbit aortic valve endocarditis model assessed as decrease in bacterial colony forming unit in spleen at 30 mg/kg, iv dosed every 12 hrs for 4 days (reference value: 5.1 +/- 0.9 log10CFU per gram tissue). Format: functional.

The subject of series [14] is Staphylococcus aureus. Nature of the series: Antibacterial activity against methicillin-resistant Staphylococcus aureus COL infected New Zealand White rabbit aortic valve endocarditis model assessed as decrease in bacterial colony forming unit in vegetation at 30 mg/kg, iv dosed every 12 hrs for 4 days (reference value: 8.4 +/- 0.7 log10CFU per gram tissue). Format: functional.

For series [15], the system named is Staphylococcus aureus. As to the kind of experiment: Antibacterial activity against methicillin-resistant Staphylococcus aureus COL infected New Zealand White rabbit aortic valve endocarditis model assessed as decrease in bacterial colony forming unit in kidney at 30 mg/kg, iv dosed every 12 hrs for 4 days (reference value: 4.4 +/- 1.0 log10CFU per gram tissue). Format: functional.

Series [16] relates to Oryctolagus cuniculus. Nature of the series: Plasma concentration in Staphylococcus aureus COL infected New Zealand White rabbit aortic valve endocarditis model at 30 mg/kg, iv dosed every 12 hrs for 4 days. Type of series: ADME, organism-based. The arrangement: dose 30 mg/kg, route intravenous. The conditions noted are these: in vivo. An outline of the steps: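 Plasma was drawn 1 h after dosing from at least 3 rabbits and assayed by HPLC. Each value averages two determinations, read from plasma standard curves. The detection limit was ≤0.5 μg/ml.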

The nature of series [17]: Half life in Staphylococcus aureus COL infected New Zealand White rabbit aortic valve endocarditis model at 30 mg/kg, iv dosed every 12 hrs for 4 days. Format: ADME, organism-based, Oryctolagus cuniculus. Further details: dose 30 mg/kg, route intravenous. The conditions noted are these: in vivo.

Values after ≈ are worked out from the molar mass of the structure shown.

Consider `CCCCCCCCCC(=O)N[C@@H](Cc1c[nH]c2ccccc12)C(=O)N[C@H](CC(N)=O)C(=O)N[C@@H](CC(=O)O)C(=O)N[C@@H]1C(=O)NCC(=O)N[C@@H](CCCN)C(=O)N[C@@H](CC(=O)O)C(=O)N[C@H](C)C(=O)N[C@@H](CC(=O)O)C(=O)NCC(=O)N[C@H](CO)C(=O)N[C@@H]([C@H](C)CC(=O)O)C(=O)N[C@@H](CC(=O)c2ccccc2N)C(=O)O[C@@H]1C`, for which the log10CFU/g in the series with Staphylococcus aureus [1] is given as 2.6; in the series on Staphylococcus aureus [2], 2.3; in the series on Staphylococcus aureus [3], 3.6.

Turning to `Nc1nc(/C(=N/O)C(=O)N[C@@H]2C(=O)N3C(C(=O)O)=C(/C=C4\CCN([C@@H]5CCNC5)C4=O)CS[C@H]23)ns1` [CEFTOBIPROLE], the results for the log10CFU/g in the series with Staphylococcus aureus [4], in the series on Staphylococcus aureus [5] and in the series on Staphylococcus aureus [6] were 1.7, 1.8 and 2.1, respectively. The same compound showed a Cp in the series on Oryctolagus cuniculus [7] of 14.4 µg/mL.

With `CC(=O)NC[C@H]1CN(c2ccc(N3CCOCC3)c(F)c2)C(=O)O1` [LINEZOLID], the values for the log10CFU/g in the series on Staphylococcus aureus [8], in the series on Staphylococcus aureus [9] and in the series on Staphylococcus aureus [10] were 5.9, 2.9 and 2.5, respectively. This compound also displayed a Cp in the series on Oryctolagus cuniculus [11] of 28.2 µg/mL.

With `CCOc1ccc2ccccc2c1C(=O)N[C@@H]1C(=O)N2[C@@H]1SC(C)(C)[C@@H]2C(=O)O` [NAFCILLIN], the MIC (as a rule, the smallest concentration in the dilution series that meets the test's criterion for growth inhibition) in the series with Staphylococcus aureus [12] amounted to 256 mg/L (≈ 618 µM).

`CN[C@H](CC(C)C)C(=O)N[C@H]1C(=O)N[C@@H](CC(N)=O)C(=O)N[C@H]2C(=O)N[C@H]3C(=O)N[C@H](C(=O)N[C@H](C(=O)O)c4cc(O)cc(O)c4-c4cc3ccc4O)[C@H](O)c3ccc(c(Cl)c3)Oc3cc2cc(c3O[C@@H]2O[C@H](CO)[C@@H](O)[C@H](O)[C@H]2O[C@H]2C[C@](C)(N)[C@H](O)[C@H](C)O2)Oc2ccc(cc2Cl)[C@H]1O` [VANCOMYCIN]: the log10CFU/g in the series with Staphylococcus aureus [13] turned out to be 3.3; with Staphylococcus aureus [14], 5.9; with Staphylococcus aureus [15], 3.1. Also, in the series on Oryctolagus cuniculus [16], the Cp worked out at 34 µg/mL. Also, the half-life (usually how long it takes for the measured level to halve) in [17] amounted to 1.33 h.

Values taken from ChEMBL document CHEMBL1212779, “Ceftobiprole is superior to vancomycin, daptomycin, and linezolid for treatment of experimental endocarditis in rabbits caused by methicillin-resistant Staphylococcus aureus” (Antimicrob Agents Chemother, 2010).
